Reference: article PMC8567357 (ACS Omega, 2021)
Read-outs that look alike come from different tables or passages of the source.

Key:
HCT-116 cells = assay: Cytotoxicity assay; assay type: cell-based, human; details: for IC50: Homo sapiens
In short: (§1)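 ATCC-sourced cells were cultured 24 h at 37 °C in 5% CO₂ with test compound (25, 50, 75, 100, 200, 400 μg) diluted in DMEM with 10% FBS. LDH released into the supernatant was measured by end-point ELISA, with OD read at 550 nm. Controls were 0.1% Triton X-100 (positive) and medium alone (negative). Viability is % OD relative to control, at 100 μg final, mean ± SD (n = 2). IC50 was taken from the viability-versus-concentration plot.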

LoVo cells = assay: Cytotoxicity assay; assay type: cell-based, human; details: for IC50: Homo sapiens, LoVo
In short: as §1

[1] = molecular target: purified recombinant human LDHA protein (Homo sapiens, UniProt P00338); assay: Lactate dehydrogenase; assay type: biochemical; details: for inhibition at 100 µg/mL: read-out: LDHA mean inhibitory % ± SD
[2] = molecular target: Pyruvate Dehydrogenase Kinase-1 (PDK-1) (Homo sapiens, UniProt Q15118); assay: Pyruvate dehydrogenase kinase; assay type: biochemical; details: for inhibition at 100 µg/mL: read-out: PDK-1 mean inhibitory % ± SD
Chain of Pyruvate Dehydrogenase Kinase-1 (PDK-1) (Q15118 29-436): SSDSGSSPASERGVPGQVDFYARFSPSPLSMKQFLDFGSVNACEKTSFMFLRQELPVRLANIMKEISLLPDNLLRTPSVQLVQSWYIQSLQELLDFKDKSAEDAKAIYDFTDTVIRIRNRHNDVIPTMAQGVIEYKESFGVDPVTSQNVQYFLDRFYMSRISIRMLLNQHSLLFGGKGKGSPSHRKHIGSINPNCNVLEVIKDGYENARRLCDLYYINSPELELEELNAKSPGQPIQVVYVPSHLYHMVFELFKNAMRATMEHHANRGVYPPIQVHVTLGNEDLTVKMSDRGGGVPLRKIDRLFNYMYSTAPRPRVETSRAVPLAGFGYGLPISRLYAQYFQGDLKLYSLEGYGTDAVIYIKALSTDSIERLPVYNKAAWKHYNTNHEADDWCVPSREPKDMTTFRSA
In short: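 PDK-1 activity measured by the Kinase-Glo luminescent method. Wells held 10× assay buffer (250 mM Tris–HCl, 50 mM MgCl₂, 5 mM EGTA, 10 mM EDTA, 10 mM DTT), test compound (25–300 μg), and added solutions of PDH E1 (10 μM), ATP (10 μM) and PDK-1 (20 μM) in KCl/K₃PO₄/MgCl₂ buffer. Incubated 30 min at 37 °C, then Kinase-Glo reagent for 10 min at room temperature, and luminescence read. Controls: PBS or 1% DMSO; sodium dichloroacetate 1000 μM as reference. Mean ± SD of two replicates.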

E. coli (ATCC 25922) = assay: Antibacterial assay; assay type: cell-based; details: Escherichia coli
In short: (§2)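 Hospital-collected standard isolates were grown fresh on nutrient agar and suspended in nutrient broth to 0.5 McFarland. Test compound was mixed with 2 × 10⁷ CFU/mL in sterile BHI and shaken 60 min at 37 °C. Samples were serially diluted in BHI, plated, and incubated 24 h at 37 °C. Residual CFU were compared with the initial inoculum. IC50 is the mean of two measurements. Ampicillin was the positive reference.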

[3] = tested on: Enterococcus faecalis (ATCC 29122); assay: Antibacterial assay; assay type: cell-based; details: ATCC29122, read-out: Enterococcus faecalis mean IC50 (μM)
In short: as §2

[4] = DPPH radical scavenging effect; details: for IC50: read-out: DPPH mean IC50
In short: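 Ethanolic DPPH was mixed with an equal volume of each sample concentration, shaken, and kept 1 h at room temperature in the dark. Residual DPPH absorbance was read at 519 nm against a control without test compound. BHT was the positive control. Scavenging % was calculated from compound and control absorbances. IC50 was taken from the scavenging-versus-concentration plot. Values are means of two determinations ± SD.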

Cytotoxicity assay [5] = assay type: cell-based, human; details: human, HCT-116 cells (colorectal cancer cell line)
In short: as §1

Cytotoxicity assay [6] = assay type: cell-based, human; details: human, LoVo cells (colorectal cancer cell line)
In short: as §1

[7] = ATCC25922, read-out: E. coli mean IC50 (μM)
[8] = ATCC25922, read-out: E. coli mean IC50 (μg/mL) ± SD
[9] = LDHA IC50 (μg/mL) ± SD, mean of two determinations
[10] = HCT-116, read-out: HCT-116 mean IC50 (μM)
[11] = HCT-116, read-out: HCT-116 mean IC50 (μg/mL) ± SD
[12] = PDK1 IC50 (μg/mL) ± SD, mean of two determinations
[13] = read-out: LoVo cells mean IC50 (μM)
[14] = read-out: LoVo cells mean IC50 (μg/mL) ± SD

| Molecule | mean % of viable HCT-116 cell (positive control) (HCT-116 cells; 0.1% in assay medium) [%] | mean % of viable LoVo cells (positive control) (LoVo cells; 0.1% in assay medium) [%] | inhibition at 100 µg/mL [1] [%] | inhibition at 100 µg/mL [2] [%] | IC50 (E. coli (ATCC 25922); [7]) [µM] | IC50 (E. coli (ATCC 25922); [8]) [µg/mL] | IC50 [3] [µM] | DPPH mean IC50 (μg/mL) ± SD [4] [µg/mL] | IC50 [4] [mM] | IC50 ([1]; LDHA IC50 (μM)) [µM] | IC50 [1, 9] [µM] | IC50 (HCT-116 cells; [10]) [µM] | IC50 (HCT-116 cells; [11]) [µg/mL] | viability at 24 h, 100 μg/mL (Cytotoxicity assay [5]) [%] | IC50 ([2]; PDK1 IC50 (μM)) [µM] | IC50 [2, 12] [µM] | IC50 (LoVo cells; [13]) [µM] | IC50 (LoVo cells; [14]) [µg/mL] | viability at 24 h, 100 μg/mL (Cytotoxicity assay [6]) [%] |
| --- | --- | --- | --- | --- | --- | --- | --- | --- | --- | --- | --- | --- | --- | --- | --- | --- | --- | --- | --- |
| Triton X-100 [reference compound] | 0.00 | 0.00 |  |  |  |  |  |  |  |  |  |  |  |  |  |  |  |  |  |
| N#Cc1c(N)sc2c1CCCC2 [1c, 2-amino-4,5,6,7-tetrahydro-benzo[b]thiophene-3-carbonitrile] |  |  | 23.1 ± 3.05 | 11.2 ± 3.18 | 147 | 26.2 ± 1.06 | 119 | 332.5 ± 17.68 | 1.87 |  |  |  |  |  |  |  |  |  |  |
| CCOC(=O)c1c(NC(=O)CN2CCOCC2)sc2c1CCC(c1ccccc1)C2 (stereo not drawn) [5a, Ethyl 2-(2-Morpholinoacetamido)-6-phenyl-4,5,6,7-tetrahydrobenzo[b]thiophene-3-carboxylate] |  |  | 30.8 ± 1.7 | 41 ± 2.83 | 62.8 | 26.9 ± 0.57 | 62.2 | 440.0 ± 28.28 | 1.03 |  |  |  |  |  |  |  |  |  |  |
| CCOC(=O)c1c(NC(=O)c2cccs2)sc2c1CCC(c1ccccc1)C2 (stereo not drawn) [3e, Ethyl 6-Phenyl-2-(thiophene-2-carboxamido)-4,5,6,7-tetrahydrobenzo[b] thiophene-3-carboxylate] |  |  | 18.4 ± 1.98 | 18.4 ± 1.98 | 89.4 | 36.8 ± 1.7 | 90.6 | 595.0 ± 21.21 | 1.45 |  |  |  |  |  |  |  |  |  |  |
| N#Cc1c(N2C(=O)CCC2=O)sc2c1CCC(c1ccccc1)C2 (stereo not drawn) [compound 7, 2-(2,5-Dioxopyrrolidin-1-yl)-6-phenyl-4,5,6,7-tetrahydrobenzo[b]thiophene-3-carbonitrile] |  |  | 48.8 ± 5.3 | 35.9 ± 4.1 | 82.9 | 27.9 ± 2.26 | 83.5 | 222.5 ± 17.68 | 0.661 | 276 | 276 | 288 | 97 ± 2.83 | 47.2 ± 1.06 | 428 | 428 | 323 | 108 ± 3.54 | 51.5 ± 2.12 |
| CN(C)C=Nc1sc2c(c1C#N)CCC(c1ccccc1)C2 (stereo not drawn) [compound 9, N′-(3-Cyano-6-phenyl-4,5,6,7-tetrahydrobenzo[b]thiophen-2-yl)-N,N-dimethyl Formamidine] |  |  | 32.6 ± 2.33 | 36.5 ± 2.12 | 94.9 | 29.4 ± 1.2 | 111 | 210.0 ± 28.28 | 0.679 |  |  | 524 | 162 ± 4.24 | 69 ± 1.41 |  |  | 642 | 198 ± 4.95 | 71.8 ± 2.55 |
| Cc1cc(C(C)(C)C)c(O)c(C(C)(C)C)c1 [BHT, butylated hydroxy toluene, reference compound] |  |  |  |  |  |  |  | 54.0 ± 5.66 | 0.245 |  |  |  |  |  |  |  |  |  |  |
| COc1ccc(C=Nc2sc3c(c2C#N)CCCC3)cc1O [compound 11, 2-((3-Hydroxy-4-methoxybenzylidene)amino)-4,5,6,7-tetrahydrobenzo[b]thiophene-3-carbonitrile] |  |  | 29.6 ± 1.98 | 23.7 ± 2.4 | 181 | 56.6 ± 1.98 | 126 | 332.5 ± 17.68 | 1.06 |  |  | 403 | 126 ± 4.25 | 60.5 ± 2.12 |  |  | 474 | 148 ± 4.24 | 63.8 ± 1.77 |
| CCOC(=O)c1c(N)sc2c1CCC(c1ccccc1)C2 (stereo not drawn) [compound 1a, 2-amino-6-phenyl-4,5,6,7-tetrahydrobenzo[b]thiophene-3-carboxylic acid ethyl ester] |  |  | 19.2 ± 3.18 | 12.3 ± 1.91 | 82.6 | 24.9 ± 0.99 | 146 | 390.5 ± 13.44 | 1.3 |  |  |  |  |  |  |  |  |  |  |
| CCOC(=O)Nc1sc2c(c1C#N)CCC(c1ccccc1)C2 (stereo not drawn) [compound 3b, Ethyl (3-Cyano-6-phenyl-4,5,6,7-tetrahydrobenzo[b]thiophen-2-yl)carbamate] |  |  | 19.3 ± 0.85 | 51.5 ± 3.54 |  |  | 83.5 | 130.0 ± 14.14 | 0.398 | 892 | 891 | 218 | 71 ± 2.83 | 28 ± 1.41 | 302 | 302 | 250 | 81.5 ± 3.54 | 35.5 ± 2.12 |
| CC1(C)S[C@@H]2[C@H](NC(=O)[C@H](N)c3ccccc3)C(=O)N2[C@H]1C(=O)O [ampicillin, reference compound] |  |  |  |  | 58 | 20.2 ± 1.77 | 36.5 |  |  |  |  |  |  |  |  |  |  |  |  |
| N#Cc1c(N)sc2c1CCC(c1ccccc1)C2 (stereo not drawn) [compound 1b, 2-amino-6-phenyl-4,5,6,7-tetrahydrobenzo[b]thiophene-3-carbonitrile] |  |  | 74.1 ± 2.97 | 87 ± 2.83 |  |  | 83.4 | 110.0 ± 14.14 | 0.432 | 252 | 252 |  |  | 53.5 ± 2.12 | 224 | 224 |  |  | 56.5 ± 0.71 |
| CCOC(=O)Nc1sc2c(c1C(=O)OCC)CCC(c1ccccc1)C2 (stereo not drawn) [3a, Ethyl 2-((Ethoxycarbonyl)amino)-6-phenyl-4,5,6,7-tetrahydrobenzo[b]thiophene-3-carboxylate] |  |  | 28.8 ± 2.06 | 21.5 ± 2.4 | 72.4 | 27.1 ± 0.35 | 102 | 665.0 ± 21.21 | 1.78 |  |  |  |  |  |  |  |  |  |  |
